Assay results taken from ChEMBL document CHEMBL4219242, “Furoxans (Oxadiazole-4 N-oxides) with Attenuated Reactivity are Neuroprotective, Cross the Blood Brain Barrier, and Improve Passive Avoidance Memory” (J Med Chem, 2018).
Activity calls are given as the source filed them.

Key:
[1] = tested on: PC-12; experiment: Neuroprotective activity against oxygen glucose deprivation-induced cell death in rat PC12 cells assessed as change in cell viability at 1 uM after 24 hrs by MTT assay relative to control; assay type: functional
In short: (§1)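 Undifferentiated PC12 cells (passage 12−14), 1 × 10^6 plated overnight in DMEM/F12 with 5% FBS and 5% horse serum. OGD: glucose-free HBSS under argon in an anaerobic chamber, 1.5 h at 37 °C. Reoxygenated in fresh growth medium with compound or DMSO vehicle for 24 h at 37 °C. Viability by MTT (0.5 mg/mL, 4 h), DMSO-solubilised, A540. % change vs vehicle control; mean ± SEM, n=3, triplicate experiments.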

[2] = tested on: PC-12; experiment: Neuroprotective activity against oxygen glucose deprivation-induced cell death in rat PC12 cells assessed as change in cell viability at 10 uM after 24 hrs by MTT assay relative to control; assay type: functional; in short: as §1
[3] = tested on: PC-12; experiment: Neuroprotective activity against oxygen glucose deprivation-induced cell death in rat PC12 cells assessed as change in cell viability at 25 uM after 24 hrs by MTT assay relative to control; assay type: functional; in short: as §1
[4] = Drug uptake in cytosol of rat PC12 cells at 25 after 24 hrs under oxygen glucose deprivation condition by LC-MS/MS analysis; assay type: ADME, subcellular, PC-12
In short: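 After OGD (as in the neuroprotection assay), 1×10^6 PC12 cells were exposed to analyte at 25 μM for 24 h; a non-OGD plate served as control. Medium and cytosolic fractions (HEPES/NP-40 lysis buffer, 15 min at 0 °C, centrifuged) were diluted in 2% formic acid, spiked with the deuterated/nondeuterated partner as internal standard, and analysed by UPLC-MS/MS (MRM). AUCs were normalised to the internal standard.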

[5] = Stability of the compound in pH 7.4 PBS buffer at 250 uM after 2 to 12 hrs in presence of excess free thiols by HPLC-PDA analysis; assay type: physicochemical; settings: pH 7.4, 250 µM
In short: (§2)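 Compound (250 μM) or N-ethylmaleimide control (250 μM) incubated with or without N-acetylcysteine (5 mM) in 50 mM PBS, pH 7.4, at 37 °C. Aliquots taken at 2 and 12 h were analysed by HPLC-PDA. Peak AUC at each analyte's λmax gave the remaining starting material.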

[6] = tested on: PC-12; experiment: Cytotoxicity against rat PC12 cells assessed as reduction in cell viability at 50 uM after 24 hrs by MTT assay; assay type: cell-based; settings: pc-12, 24 h
[7] = tested on: PC-12; experiment: Neuroprotective activity against oxygen glucose deprivation-induced cell death in rat PC12 cells assessed as change in cell viability after 24 hrs by resorufin-dye based assay; assay type: functional; settings: PC-12, 24 h
In short: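 PC12 cells (undifferentiated, passage 12−14) given OGD for 90 min (glucose-free HBSS, argon, 37 °C), then normoxic growth medium with compound at 0.1, 1, 5, 10, 25 or 50 μM for 24 h. PrestoBlue (10%, 30 min) fluorescence at 560/590 nm. Viability as percent change against vehicle-control mean; control plates without OGD were included.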

[8] = tested on: PC-12; experiment: Neuroprotective activity against oxygen glucose deprivation-induced cell death in rat PC12 cells assessed as reduction in cell viability at 50 uM after 24 hrs by MTT assay; assay type: functional, cell-based
[9] = tested on: PC-12; experiment: Neuroprotective activity against oxygen glucose deprivation-induced cell death in rat PC12 cells assessed as change in cell viability at 10 to 50 uM after 24 hrs cotreated with sGC inhibitor ODQ by MTT assay; assay type: functional, cell-based
In short: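 OGD-exposed PC12 cells (90 min glucose-free HBSS under argon, 37 °C) treated for 24 h with compound with or without the sGC inhibitor ODQ (10 μM). MTT viability read-out (0.5 mg/mL, 4 h, A540). Mean ± SEM (n = 3) of duplicate experiments; one-way ANOVA with Dunnett's test against vehicle.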

[10] = tested on: Mus musculus; experiment: Reversal of scopolamine-induced memory impairment in C57BL/6 mouse assessed as latency time to enter dark compartment at 20 mg/kg, ip administered 60 to 120 mins prior to training followed by scopolamine challenge 30 mins prior to training measured after 24 hrs (reference value: 63.5 +/- 30 sec); assay type: functional
In short: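 Male C57BL/6 mice, habituated to confirm photophobia, were given the HCl salt (0.1–20 mg/kg ip in 0.9% NaCl/1% DMSO) 60 or 120 min before training, and scopolamine 1 mg/kg ip 30 min before training. Double-trial step-through training used a 0.5 mA, 3 s shock. Latency to enter the dark side was measured 24 h later (cut-off 300 s). n = 8–9; ANOVA with Dunnett's test.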

[11] = Drug uptake in C57BL/6 mouse plasma at 20 mg/kg, ip or po measured after 1 to 12 hrs by LC-MS/MS analysis; assay type: ADME, organism-based; settings: in vivo
In short: (§3)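 Male C57BL/6 mice (n = 4 per group) given the HCl salt at 20 mg/kg, either by oral gavage in sesame oil or ip in 0.9% NaCl with 1% DMSO. Sacrificed at 1, 2 or 12 h. Plasma (cardiac puncture, K2EDTA) and forebrain homogenate underwent solid-phase extraction with the d4 internal standard, then LC-MS/MS MRM quantitation against a spiked-brain calibration curve. Concentrations normalised to tissue weight; duplicate LC runs.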

[12] = tested on: Mus musculus; experiment: Effect on CREB phosphorylation in C57BL/6 mouse forebrain at 20 mg/kg, ip or po measured after 1 to 12 hrs by ELISA; assay type: organism-based; settings: in vivo
[13] = Half life in C57BL/6 mouse plasma at 20 mg/kg, ip or po measured after 1 to 12 hrs by LC-MS/MS analysis; assay type: ADME, organism-based; in short: as §3
[14] = Half life in C57BL/6 mouse brain at 20 mg/kg, ip or po measured after 1 to 12 hrs by LC-MS/MS analysis; assay type: ADME, organism-based; in short: as §3
[15] = Drug uptake in C57BL/6 mouse brain at 20 mg/kg, ip or po measured after 1 to 12 hrs by LC-MS/MS analysis; assay type: ADME, organism-based; settings: in vivo; in short: as §3
[16] = tested on: Mus musculus; experiment: Effect on CREB phosphorylation in hippocampal tissue of scopolamine-induced C57BL/6 mouse memory deficit model at 20 mg/kg, ip treated for 2 hrs prior to test followed by scopolamine challenge 30 mins prior to test by Western blot analysis; assay type: organism-based; settings: in vivo
In short: (§4)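 C57BL/6 mice (N = 8 per cohort, blinded) received the HCl salt at 20 mg/kg ip (saline/1% DMSO) or vehicle 2 h before sacrifice, and scopolamine at 1 mg/kg ip or saline 30 min before sacrifice. Hippocampal lysates were run on 10−20% Tris-glycine gels and transferred to PVDF. Blots were probed with pCREB Ser133, CREB, p-ERK1/2 Thr202/Tyr204 and ERK1/2 antibodies, normalised to GAPDH and expressed as phospho:total.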

[17] = tested on: Mus musculus; experiment: Effect on Erk phosphorylation in hippocampal tissue of scopolamine-induced C57BL/6 mouse memory deficit model at 20 mg/kg, ip treated for 2 hrs prior to test followed by scopolamine challenge 30 mins prior to test by Western blot analysis; assay type: organism-based; settings: in vivo; in short: as §4
[18] = Ratio of drug uptake in C57BL/6 mouse brain to plasma at 20 mg/kg, po measured after 1 to 12 hrs by LC-MS/MS analysis; assay type: ADME, organism-based; settings: read-out: BPR
In short: (§5)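 Brain:plasma ratio taken from forebrain and plasma levels in C57BL/6 mice dosed at 20 mg/kg (ip in saline/1% DMSO or po in sesame oil), sampled at 1, 2 or 12 h. Samples extracted by SPE with the d4 internal standard and measured by LC-MS/MS MRM. Mean ± SEM; routes compared by unpaired t test.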

[19] = Ratio of drug uptake in C57BL/6 mouse brain to plasma at 20 mg/kg, ip measured after 1 to 12 hrs by LC-MS/MS analysis; assay type: ADME, organism-based; settings: read-out: BPR; in short: as §5
[20] = Thiol reactivity of the compound in pH 7.4 PBS buffer at 250 uM after 2 to 12 hrs by HPLC-PDA analysis; assay type: physicochemical; settings: pH 7.4, 250 µM; in short: as §2

COc1ccc(-c2c(CN3CCC(C)CC3)no[n+]2[O-])cc1
Activity [1]: 11%
Activity [2]: 12%
Activity [3]: 5%

CC1CCN(Cc2no[n+]([O-])c2-c2ccc(Cl)cc2)CC1
Activity [1]: -10%
Activity [2]: 19%
Activity [3]: 4%

CC1CCN(Cc2no[n+]([O-])c2-c2ccc(Br)cc2)CC1
Activity [1]: 25%
Activity [2]: 77%
Activity [3]: 96%

CC1CCN(Cc2no[n+]([O-])c2-c2ccccc2)CC1
Activity [1]: -21%
Activity [2]: 6%
Activity [3]: -11%

CC1CCN(Cc2c(-c3ccc(C(F)(F)F)cc3)no[n+]2[O-])CC1
Activity [1]: -9%
Activity [2]: 10%
Activity [3]: 0%

[2H]C1([2H])CC(C)CC([2H])([2H])N1Cc1c(-c2ccc(F)cc2)no[n+]1[O-]
Activity [1]: 11%
Activity [2]: 6%
Activity [3]: -1%

CC1CCN(Cc2no[n+]([O-])c2-c2ccc(F)cc2)CC1
Drug uptake [4]: Active
Stability [5]: Stable
Activity [6]: Non-Toxic
Activity [1]: -3%
Activity [2]: 46%
Activity [3]: 41%
EC50 [7]: 1900 nM
Activity [8]: inactive
Activity [9]: inactive
Time [10]: 237 s
Drug uptake [11]: Active
Activity [12]: Non-Toxic
half-life [13]: 110 min
half-life [14]: 50 min
Drug uptake [15]: Active
Activity [16]: Non-Toxic
Activity [17]: Non-Toxic
Kp [18]: 1.49
Kp [19]: 0.68

CC1CCN(Cc2no[n+]([O-])c2-c2ccc(OC(F)F)cc2)CC1
Activity [1]: 67%
Activity [2]: 61%
Activity [3]: 53%

CCN1C(=O)C=CC1=O [N-ETHYLMALEIMIDE]
Drug metabolism [20]: Metabolite_Detected

Cc1ccc(-c2no[n+]([O-])c2CN2CCC(C)CC2)cc1
Activity [1]: 7%
Activity [2]: 12%
Activity [3]: 10%

CC1CCN(Cc2c(-c3ccc(Br)cc3)no[n+]2[O-])CC1
Activity [1]: -7%
Activity [2]: -2%
Activity [3]: 19%

COc1ccc(-c2no[n+]([O-])c2CN2CCC(C)CC2)cc1
Activity [1]: 14%
Activity [2]: 10%
Activity [3]: -1%

CC1CCN(Cc2c(-c3ccc(F)cc3)no[n+]2[O-])CC1
Activity [1]: 11%
Activity [2]: 11%
Activity [3]: 5%

CC1CCN(Cc2c(-c3ccccc3)no[n+]2[O-])CC1
Activity [1]: 9%
Activity [2]: 19%
Activity [3]: 16%

CC1CCN(Cc2c(-c3ccc(OC(F)F)cc3)no[n+]2[O-])CC1
Activity [1]: 54%
Activity [2]: 86%
Activity [3]: 108%

CC1CCN(Cc2no[n+]([O-])c2-c2ccc(C(F)(F)F)cc2)CC1
Activity [1]: 2%
Activity [2]: -16%
Activity [3]: -22%

[2H]C1([2H])CC(C)CC([2H])([2H])N1Cc1no[n+]([O-])c1-c1ccc(F)cc1
Drug uptake [4]: Active
Activity [1]: 8%
Activity [2]: 20%
Activity [3]: 7%

CC1CCN(Cc2c(-c3ccc(Cl)cc3)no[n+]2[O-])CC1
Activity [1]: 35%
Activity [2]: 7%
Activity [3]: 25%

Cc1ccc(-c2c(CN3CCC(C)CC3)no[n+]2[O-])cc1
Activity [1]: 22%
Activity [2]: 13%
Activity [3]: 8%
